Consider 7 compounds from ChEMBL document CHEMBL2046393, “Enantiomeric derivatives of tokinolide B: absolute configuration and biological properties” (J Nat Prod, 2012).

Type in all cases: functional, cell-based
Experiment [1] concerns K562. The experiment in a line: Cytotoxicity against human K562 cells assessed as growth inhibition after 48 hrs by SRB assay. The following applies: K562, 48 h. In outline:
(§1)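 Cell lines from NCI, grown in RPMI-1640 with 10% FBS and antibiotics at 37 °C, 5% CO2. Seeding: HCT-15 10 × 10^4 cell/well, K562 5 × 10^4 cell/mL, SKLU-1 7500 cell/mL. After 24 h, compound added for 48 h. Cells fixed in cold TCA (60 min, 4 °C), stained with 0.4% SRB, dye extracted in Tris base, OD read at 515 nm. IC50 from linear regression; means ± SEM, three replicates.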
Background: In SRB staining, fixed cells bind dye roughly in proportion to their protein.

The test system of experiment [2] is HCT-15. The experiment in a line: Cytotoxicity against human HCT15 cells assessed as growth inhibition after 48 hrs by SRB assay. As to conditions: HCT-15, 48 h. In outline:
as §1

Experiment [3] concerns SK-LU-1. The experiment in a line: Cytotoxicity against human SKLU1 cells assessed as growth inhibition after 48 hrs by SRB assay. The following applies: SK-LU-1, 48 h. In outline:
as §1

SMILES strings stand for the structures.

For orientation: IC50 means the concentration at which inhibition is half-maximal. Regarding `CCC/C=C1\OC(=O)C2=C1CC[C@H]1[C@@H]2[C@@]2(OC(=O)C3=C2CCC=C3)[C@H]1CCC` (racemic), the IC50 in experiment [1] was 46.1 µM; in experiment [2] it was 44.8 µM; in experiment [3] it was 13.2 µM.
Take `CCCC[C@]12O[C@@]34CCCC=C3C(=O)O[C@]43[C@@H](CCC)[C@H]4C=C(C(=O)N1[C@@H](C)c1ccccc1)[C@@]32CC4`: the values for the IC50 in experiment [1], in experiment [2] and in experiment [3] were 5.2 µM, 5.2 µM and 4.3 µM, respectively.
In the case of `C=C1C(=O)O[C@@H]2C[C@@H](C)[C@@H]3C=CC(=O)[C@@]3(C)[C@@H](O)[C@H]12` [HELENALIN], the IC50 came to 0.28 µM in experiment [1], 0.29 µM in experiment [2] and 0.21 µM in experiment [3].
For `CCCC[C@@]12O[C@]34CCCC=C3C(=O)O[C@@]43[C@H](CCC)[C@H]4C=C(C(=O)N1[C@H](C)c1ccccc1)[C@]32CC4` the same measures were 21.7 µM, 8.5 µM and 5.9 µM.
For `CCCC[C@]12O[C@@]34CCCC=C3C(=O)O[C@]43[C@@H](CCC)[C@@H]4C=C(C(=O)N1[C@H](C)c1ccccc1)[C@@]32CC4` the same measures were 5.7 µM, 5.4 µM and 4.1 µM.
For `CCCC[C@@]12O[C@]34CCCC=C3C(=O)O[C@@]43[C@H](CCC)[C@@H]4C=C(C(=O)N1[C@@H](C)c1ccccc1)[C@]32CC4`, in that order: 13.9 µM, 7.5 µM and 4.9 µM.
`CCC/C=C1\OC(=O)C2=C[C@H]3CCC21[C@]1(OC(=O)C2=C1CCC=C2)[C@@H]3CCC` (mixture of isomers): the IC50 in experiment [1] stood at 26.6 µM; in experiment [2], 10.5 µM; in experiment [3], 7.1 µM.
